Measured values taken from ChEMBL document CHEMBL4038305, “Benzoxaborole Antimalarial Agents. Part 5. Lead Optimization of Novel Amide Pyrazinyloxy Benzoxaboroles and Identification of a Preclinical Candidate” (J Med Chem, 2017).

Tests used:
Plasmodium falciparum [1] = assay: Antimalarial activity against Plasmodium falciparum TM90C2B infected in human erythrocytes assessed as reduction in [3H]-hypoxanthine incorporation preincubated for 24 hrs followed by [3H]-hypoxanthine addition measured after 24 hrs by scintillation counting method; type: functional, cell-based
Plasmodium falciparum [2] = assay: Antimalarial activity against intraerythrocytic stage of Plasmodium falciparum assessed as time required to clear 99.9% of initial parasite population at 10 times IC50 preincubated for 24 hrs followed by [3H]-hypoxanthine addition measured after 24 hrs by scintillation counting method; type: functional
Method in brief: (§1)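 In vitro P. falciparum parasite reduction ratio assay run at 10×, 30× and 100× IC50. Derived parameters: lag phase (time to maximal killing), PRR (parasites killed per life cycle) and PCT99.9% (time to clear 99.9% of the initial parasite population).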

Plasmodium falciparum [3] = assay: Antimalarial activity against intraerythrocytic stage of Plasmodium falciparum assessed as time required for maximal killing effect at 10 times IC50 preincubated for 24 hrs followed by [3H]-hypoxanthine addition measured after 24 hrs by scintillation counting method; type: functional; method in brief: as §1
Plasmodium falciparum [4] = assay: Antimalarial activity against Plasmodium falciparum Dd2 infected in human erythrocytes assessed as reduction in [3H]-hypoxanthine incorporation preincubated for 24 hrs followed by [3H]-hypoxanthine addition measured after 24 hrs by scintillation counting method; type: functional, cell-based
Plasmodium falciparum [5] = assay: Antimalarial activity against intraerythrocytic stage of Plasmodium falciparum assessed as parasite reduction ratio at 10 times IC50 preincubated for 24 hrs followed by [3H]-hypoxanthine addition measured after 24 hrs by scintillation counting method; type: functional; method in brief: as §1
Plasmodium falciparum [6] = assay: Antimalarial activity against Plasmodium falciparum K1 infected in human erythrocytes assessed as reduction in [3H]-hypoxanthine incorporation preincubated for 24 hrs followed by [3H]-hypoxanthine addition measured after 24 hrs by scintillation counting method; type: functional, cell-based
Plasmodium falciparum [7] = assay: Antimalarial activity against Plasmodium falciparum NF54 infected in human erythrocytes assessed as reduction in [3H]-hypoxanthine incorporation preincubated for 24 hrs followed by [3H]-hypoxanthine addition measured after 24 hrs by scintillation counting method; type: functional, cell-based
Plasmodium berghei [8] = assay: Antimalarial activity against Plasmodium berghei infected in Swiss Webster mouse assessed as mouse survival rate at 33 mg/kg administered once daily via oral gavage for 4 consecutive days beginning 1 hr after infection measured on day 6 post infection relative to control; type: functional
Method in brief: (§2)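 P. berghei-infected erythrocytes taken from a previously infected mouse were injected intraperitoneally. Oral dosing, once daily for 4 consecutive days, began 1 h after infection, in polyethylene glycol 300/propylene glycol/water (55/25/20 by weight). Chloroquine at 30 mg/kg was the positive control, with a vehicle-only group. Percent survival was recorded daily from day 4 to day 20.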

Plasmodium berghei [9] = assay: Antimalarial activity against Plasmodium berghei infected in Swiss Webster mouse assessed as mouse survival rate at 3 mg/kg administered once daily via oral gavage for 4 consecutive days beginning 1 hr after infection measured on day 4 post infection relative to control; type: functional; method in brief: as §2
Plasmodium berghei [10] = assay: Antimalarial activity against Plasmodium berghei infected in Swiss Webster mouse assessed as mouse survival rate at 1 mg/kg administered once daily via oral gavage for 4 consecutive days beginning 1 hr after infection measured on day 6 post infection relative to control; type: functional
Method in brief: (§3)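 Mice given an intraperitoneal injection of P. berghei-infected erythrocytes taken from a previously infected animal. Oral dosing once daily for 4 consecutive days, starting 1 h after infection. Vehicle: polyethylene glycol 300/propylene glycol/water (weight ratio 55/25/20). Percent survival recorded daily from day 4 to day 20. Chloroquine 30 mg/kg and vehicle-only groups served as controls.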

Plasmodium berghei [11] = assay: Antimalarial activity against Plasmodium berghei infected in Swiss Webster mouse assessed as mouse survival rate at 33 mg/kg administered once daily via oral gavage for 4 consecutive days beginning 1 hr after infection measured on day 7 post infection relative to control; type: functional; method in brief: as §2
Plasmodium berghei [12] = assay: Antimalarial activity against Plasmodium berghei infected in Swiss Webster mouse assessed as mouse survival rate at 11 mg/kg administered once daily via oral gavage for 4 consecutive days beginning 1 hr after infection measured on day 4 post infection relative to control; type: functional; method in brief: as §2
Plasmodium berghei [13] = assay: Antimalarial activity against Plasmodium berghei infected in Swiss Webster mouse assessed as mouse survival rate at 33 mg/kg administered once daily via oral gavage for 4 consecutive days beginning 1 hr after infection measured on day 4 post infection relative to control; type: functional; method in brief: as §2
Plasmodium berghei [14] = assay: Antimalarial activity against Plasmodium berghei infected in Swiss Webster mouse assessed as mouse survival rate at 33 mg/kg administered once daily via oral gavage for 4 consecutive days beginning 1 hr after infection measured on day 5 post infection relative to control; type: functional; method in brief: as §2
Plasmodium berghei [15] = assay: Antimalarial activity against Plasmodium berghei infected in Swiss Webster mouse assessed as mouse survival rate at 200 mg/kg administered once daily via oral gavage for 4 consecutive days beginning 1 hr after infection measured on day 10 post infection relative to control; type: functional; method in brief: as §2
Plasmodium berghei [16] = assay: Antimalarial activity against Plasmodium berghei infected in Swiss Webster mouse assessed as mouse survival rate at 100 mg/kg administered once daily via oral gavage for 4 consecutive days beginning 1 hr after infection measured on day 8 post infection relative to control; type: functional; method in brief: as §3
Plasmodium falciparum [17] = assay: Antimalarial activity against chloroquine-resistant Plasmodium falciparum W2 infected in human erythrocytes after 48 hrs by YOYO-1 dye based flow cytometric analysis; type: functional, cell-based; settings: W2, 48 h
Method in brief: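 P. falciparum W2 cultures were exposed to the compound for 48 h, with artemisinin and chloroquine as reference controls. IC50 was taken from two independent replicates.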

Plasmodium berghei [18] = assay: Antimalarial activity against Plasmodium berghei infected in Swiss Webster mouse assessed as mouse survival rate at 100 mg/kg administered once daily via oral gavage for 4 consecutive days beginning 1 hr after infection measured on day 7 post infection relative to control; type: functional; method in brief: as §3
Plasmodium berghei [19] = assay: Antimalarial activity against Plasmodium berghei infected in Swiss Webster mouse assessed as mouse survival rate at 100 mg/kg administered once daily via oral gavage for 4 consecutive days beginning 1 hr after infection measured on day 9 post infection relative to control; type: functional; method in brief: as §3
Plasmodium berghei [20] = assay: Antimalarial activity against Plasmodium berghei infected in Swiss Webster mouse assessed as mouse survival rate at 200 mg/kg administered once daily via oral gavage for 4 consecutive days beginning 1 hr after infection measured on day 6 post infection relative to control; type: functional; method in brief: as §2
Plasmodium berghei [21] = assay: Antimalarial activity against Plasmodium berghei infected in Swiss Webster mouse assessed as mouse survival rate at 1 mg/kg administered once daily via oral gavage for 4 consecutive days beginning 1 hr after infection measured on day 7 post infection relative to control; type: functional; method in brief: as §3
Plasmodium berghei [22] = assay: Antimalarial activity against Plasmodium berghei infected in Swiss Webster mouse assessed as mouse survival rate at 200 mg/kg administered once daily via oral gavage for 4 consecutive days beginning 1 hr after infection measured on day 4 post infection relative to control; type: functional; method in brief: as §2
Plasmodium berghei [23] = assay: Antimalarial activity against Plasmodium berghei infected in Swiss Webster mouse assessed as mouse survival rate at 3 mg/kg administered once daily via oral gavage for 4 consecutive days beginning 1 hr after infection measured on day 7 post infection relative to control; type: functional; method in brief: as §2
Plasmodium berghei [24] = assay: Antimalarial activity against Plasmodium berghei infected in Swiss Webster mouse assessed as mouse survival rate at 200 mg/kg administered once daily via oral gavage for 4 consecutive days beginning 1 hr after infection measured on day 9 post infection relative to control; type: functional; method in brief: as §2
Plasmodium berghei [25] = assay: Antimalarial activity against Plasmodium berghei infected in Swiss Webster mouse assessed as mouse survival rate at 11 mg/kg administered once daily via oral gavage for 4 consecutive days beginning 1 hr after infection measured on day 6 post infection relative to control; type: functional; method in brief: as §2
Plasmodium berghei [26] = assay: Antimalarial activity against Plasmodium berghei infected in Swiss Webster mouse assessed as mouse survival rate at 100 mg/kg administered once daily via oral gavage for 4 consecutive days beginning 1 hr after infection measured on day 5 post infection relative to control; type: functional; method in brief: as §3
Plasmodium falciparum [27] = assay: Antimalarial activity against chloroquine-sensitive Plasmodium falciparum 3D7 infected in human erythrocytes assessed as reduction in [3H]-hypoxanthine incorporation preincubated for 24 hrs followed by [3H]-hypoxanthine addition measured after 24 hrs by scintillation counting method; type: functional, cell-based
Method in brief: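 P. falciparum 3D7 cultures were exposed to the compound for 48 h, with atovaquone as the reference control. IC50 was taken from three replicates.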

Plasmodium berghei [28] = assay: Antimalarial activity against Plasmodium berghei infected in Swiss Webster mouse assessed as mouse survival rate at 100 mg/kg administered once daily via oral gavage for 4 consecutive days beginning 1 hr after infection measured on day 4 post infection relative to control; type: functional; method in brief: as §3
Plasmodium berghei [29] = assay: Antimalarial activity against Plasmodium berghei infected in Swiss Webster mouse assessed as mouse survival rate at 3 mg/kg administered once daily via oral gavage for 4 consecutive days beginning 1 hr after infection measured on day 6 post infection relative to control; type: functional; method in brief: as §2
Plasmodium berghei [30] = assay: Antimalarial activity against Plasmodium berghei infected in Swiss Webster mouse assessed as mouse survival rate at 3 mg/kg administered once daily via oral gavage for 4 consecutive days beginning 1 hr after infection measured on day 5 post infection relative to control; type: functional; method in brief: as §2
Plasmodium berghei [31] = assay: Antimalarial activity against Plasmodium berghei infected in Swiss Webster mouse assessed as mouse survival rate at 1 mg/kg administered once daily via oral gavage for 4 consecutive days beginning 1 hr after infection measured on day 5 post infection relative to control; type: functional; method in brief: as §3
Plasmodium berghei [32] = assay: Antimalarial activity against Plasmodium berghei infected in Swiss Webster mouse assessed as mouse survival rate administered once daily via oral gavage for 4 consecutive days beginning 1 hr after infection measured on day 4 post infection; type: functional; method in brief: as §3
Plasmodium berghei [33] = assay: Antimalarial activity against Plasmodium berghei infected in Swiss Webster mouse assessed as mouse survival rate at 200 mg/kg administered once daily via oral gavage for 4 consecutive days beginning 1 hr after infection measured on day 8 post infection relative to control; type: functional; method in brief: as §2
Plasmodium berghei [34] = assay: Antimalarial activity against Plasmodium berghei infected in Swiss Webster mouse assessed as mouse survival rate at 100 mg/kg administered once daily via oral gavage for 4 consecutive days beginning 1 hr after infection measured on day 6 post infection relative to control; type: functional; method in brief: as §3
Plasmodium berghei [35] = assay: Antimalarial activity against Plasmodium berghei infected in Swiss Webster mouse assessed as mouse survival rate at 1 mg/kg administered once daily via oral gavage for 4 consecutive days beginning 1 hr after infection measured on day 4 post infection relative to control; type: functional; method in brief: as §3
Plasmodium berghei [36] = assay: Antimalarial activity against Plasmodium berghei infected in Swiss Webster mouse assessed as mouse survival rate at 200 mg/kg administered once daily via oral gavage for 4 consecutive days beginning 1 hr after infection measured on day 7 post infection relative to control; type: functional; method in brief: as §2
Plasmodium berghei [37] = assay: Antimalarial activity against Plasmodium berghei infected in Swiss Webster mouse assessed as mouse survival rate at 3.7 mg/kg administered once daily via oral gavage for 4 consecutive days beginning 1 hr after infection measured on day 5 post infection relative to control; type: functional; method in brief: as §2
Plasmodium berghei [38] = assay: Antimalarial activity against Plasmodium berghei infected in Swiss Webster mouse assessed as mouse survival rate at 11 mg/kg administered once daily via oral gavage for 4 consecutive days beginning 1 hr after infection measured on day 7 post infection relative to control; type: functional; method in brief: as §2
Plasmodium berghei [39] = assay: Antimalarial activity against Plasmodium berghei infected in Swiss Webster mouse assessed as mouse survival rate at 200 mg/kg administered once daily via oral gavage for 4 consecutive days beginning 1 hr after infection measured on day 5 post infection relative to control; type: functional; method in brief: as §2
Plasmodium berghei [40] = assay: Antimalarial activity against Plasmodium berghei infected in Swiss Webster mouse assessed as mouse survival rate at 200 mg/kg administered once daily via oral gavage for 4 consecutive days beginning 1 hr after infection measured on day 11 post infection relative to control; type: functional; method in brief: as §2

## O=C1C(O)=C([C@H]2CC[C@H](c3ccc(Cl)cc3)CC2)C(=O)c2ccccc21 [ATOVAQUONE]
Plasmodium falciparum [1]
  IC50: > 35 nM
Plasmodium falciparum [2]
  T99.9%: 81 h
Plasmodium falciparum [3]
  Time: 48 h
Plasmodium falciparum [4]
  IC50: 2 nM
Plasmodium falciparum [5]
  log(ratio): 2.9
Plasmodium falciparum [6]
  IC50: 0.7 nM
Plasmodium falciparum [7]
  IC50: 1 nM

## CC[C@H](CO)NC(=O)c1cnc(Oc2ccc3c(c2C)B(O)OC3)cn1
Plasmodium berghei [8]
  survival at 33 mg/kg: 100%
Plasmodium berghei [9]
  survival at 3 mg/kg: 100%
Plasmodium berghei [10]
  survival at 1 mg/kg: 100%
Plasmodium berghei [11]
  survival at 33 mg/kg: 0%
Plasmodium berghei [12]
  survival at 11 mg/kg: 100%
Plasmodium berghei [13]
  survival at 33 mg/kg: 100%
Plasmodium berghei [14]
  survival at 33 mg/kg: 100%
Plasmodium berghei [15]
  survival at 200 mg/kg: 20%
Plasmodium berghei [16]
  survival at 100 mg/kg: 80%
Plasmodium falciparum [17]
  IC50: 136 nM
Plasmodium berghei [18]
  survival at 100 mg/kg: 100%
Plasmodium berghei [19]
  survival at 100 mg/kg: 0%
Plasmodium berghei [20]
  survival at 200 mg/kg: 100%
Plasmodium berghei [21]
  survival at 1 mg/kg: 0%
Plasmodium berghei [22]
  survival at 200 mg/kg: 100%
Plasmodium berghei [23]
  survival at 3 mg/kg: 0%
Plasmodium berghei [24]
  survival at 200 mg/kg: 60%
Plasmodium berghei [25]
  survival at 11 mg/kg: 100%
Plasmodium berghei [26]
  survival at 100 mg/kg: 100%
Plasmodium falciparum [27]
  IC50: 403 nM
Plasmodium berghei [28]
  survival at 100 mg/kg: 100%
Plasmodium berghei [29]
  survival at 3 mg/kg: 100%
Plasmodium berghei [30]
  survival at 3 mg/kg: 100%
Plasmodium berghei [31]
  survival at 1 mg/kg: 100%
Plasmodium berghei [32]
  ED90: 43.3 mg/kg
Plasmodium berghei [33]
  survival at 200 mg/kg: 100%
Plasmodium berghei [34]
  survival at 100 mg/kg: 100%
Plasmodium berghei [35]
  survival at 1 mg/kg: 100%
Plasmodium berghei [36]
  survival at 200 mg/kg: 100%
Plasmodium berghei [37]
  survival at 3.7 mg/kg: 100%
Plasmodium berghei [38]
  survival at 11 mg/kg: 0%
Plasmodium berghei [39]
  survival at 200 mg/kg: 100%
Plasmodium berghei [40]
  survival at 200 mg/kg: 0%
